Source: PubChem (Broad Institute)
This is a sample that favours compounds with a hit; in the whole collection about 5.8% have one here.
T cruzi growth-1 – T. cruzi proliferation inhibition | T. cruzi beta-gal in NIH3T3, GalScreen luminescence, 90 h | inhibition, % at 8.34 µM | 77,000 tested, 5.9% active;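 active = mean inhibition above about 93%, with at least 55% of replicates each passing it, limit read from the data, passing the limit was not always enough; inconclusive = only one of those two conditions holds; inactive = neither condition holds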
Pf Dd2 growth – P. falciparum Dd2 growth inhibition | SYBR Green, 72 h; active compounds read low | activity change, % at 10 µM | 94,000 tested, 2.3% active | AID 1159554; in the data active = activity change below about -80%; inconclusive = no clear call, values can overlap the other calls
IDH1 R132H inh – IDH1 R132H (human) inhibition; IDH1 R132H reductase, diaphorase/resazurin fluorescence, 60 min; inhibition, % at 10 µM; 70,000 tested, 0.18% active; in the data active = inhibition above about 34%; inconclusive = no clear call, values can overlap the other calls; inactive = below about 11%
Target sequence (O75874 whole entry R132H): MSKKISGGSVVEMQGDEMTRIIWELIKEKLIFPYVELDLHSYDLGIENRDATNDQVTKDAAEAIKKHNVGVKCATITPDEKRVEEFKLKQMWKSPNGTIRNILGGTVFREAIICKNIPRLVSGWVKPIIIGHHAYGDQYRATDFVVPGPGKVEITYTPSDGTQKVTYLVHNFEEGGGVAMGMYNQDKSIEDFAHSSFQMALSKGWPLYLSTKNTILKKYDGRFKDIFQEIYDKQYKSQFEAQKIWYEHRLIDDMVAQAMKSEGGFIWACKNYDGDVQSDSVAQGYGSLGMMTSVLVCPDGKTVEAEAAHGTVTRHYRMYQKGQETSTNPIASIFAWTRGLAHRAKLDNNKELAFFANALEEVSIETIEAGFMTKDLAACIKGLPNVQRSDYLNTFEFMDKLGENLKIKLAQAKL
KDM4C inh – inhibitors of human demethylase GASC-1 KDM4C | 96,000 tested, 0.15% active | GST-KDM4C 2-372, H3K9me3 peptide, LANCE TR-FRET | AID 720574 | Q9H3R0 | inhibition, % at 12.5 µM;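 active = mean replicate inhibition above about 25%, with at least 55% of replicates also reaching it, limit read from the data, passing the limit was not always enough; inconclusive = only one of those two conditions met; inactive = neither condition met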
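Test system: N-terminal GST-fused human GASC-1 (KDM4C) fragment, residues 2-372; quantity: GASC-1 enzyme at 10 nM final in reaction; dosing: single dose; schedule: 30 min demethylation and 1 h detection at room temperature; signal: LANCE TR-FRET, excitation 340 nm, emissions 618 and 671 nm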
T cruzi growth-2 – Trypanosoma cruzi proliferation inhibition. shares compounds with T cruzi growth-1. T. cruzi beta-gal in NIH3T3, GalScreen luminescence, 90 h. inhibition, % at 8.35 µM. 5,600 tested, 72% active;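 active = mean replicate inhibition above about 95% and at least 55% of replicates individually reaching it, limit read from the data; inconclusive = only one of the two criteria is met; inactive = neither criterion is met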
T cruzi growth-3 – inhibitors of T. cruzi proliferation | AID 651740 | T. cruzi beta-gal in NIH3T3, GalScreen luminescence, 90 h | shares compounds with T cruzi growth-1 | 5,600 tested, 21% active | inhibition, % at 2.09 µM;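 active = mean inhibition above about 95%, with at least 55% of replicates also reaching it, limit read from the data; inconclusive = meets just one of the two conditions; inactive = meets neither condition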
3T3 cytotox – NIH/3T3 (mouse) viability loss; shares compounds with T cruzi growth-1; NIH/3T3 viability, CellTiter-Glo ATP luminescence, 90 h; cytotoxicity (signal decrease), % at 8.35 µM; 5,600 tested, 14% active;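 active = mean signal decrease across replicates above about 35% based on untreated-well scatter, with enough replicates individually passing, limit read from the data; inconclusive = no rule stated though some were filed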
NIH3T3 tox 2 – cytotoxicity in mouse NIH/3T3 fibroblasts; shares compounds with T cruzi growth-1; NIH/3T3 viability, CellTiter-Glo ATP luminescence, 90 h; inhibition, % at 24.9 µM; 5,600 tested, 56% active;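 active = mean loss of cell viability signal at or above a set limit, and enough replicates individually reaching it; inconclusive = meets only the mean limit or only the replicate share; inactive = meets neither condition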
A number is an active result; n = inactive; u = inconclusive; x = no result shown.

SMILES	T cruzi growth-1	Pf Dd2 growth	IDH1 R132H inh	KDM4C inh	T cruzi growth-2	T cruzi growth-3	3T3 cytotox	NIH3T3 tox 2
CCc1csc(N2[C@H](C#N)[C@@H](c3ccc(-c4ccc(F)cc4)cc3)[C@H]2CO)n1	106.0	n	x	n	105.6	98.5	n	u
OC[C@H]1[C@@H](c2ccc(C#Cc3cccnc3)cc2)[C@@H]2CN(Cc3ccccc3F)CCCCN12	111	n	x	n	96	u	36	104
COc1cccc(NC(=O)N(C)C[C@H]2Oc3cc(C#Cc4ccncc4)ccc3S(=O)(=O)N([C@H](C)CO)C[C@H]2C)c1	n	n	n	n	x	x	x	x
C[C@H]1CN([C@@H](C)CO)C(=O)c2cc(NC(=O)Nc3cccc4ccccc34)ccc2O[C@@H]1CN(C)Cc1ccc(Oc2ccccc2)cc1	125.1	n	n	n	97.7	101.8	41.0	44.1
CC=Cc1ccc2n(c1=O)C[C@H]1[C@H](CO)[C@@H](C(=O)NCC3CC3)N(CC3CCOCC3)[C@@H]21 (mixture of isomers)	n	n	x	n	x	x	x	x
C[C@H]1CN([C@@H](C)CO)S(=O)(=O)c2ccc(C#CCC3CCCC3)cc2O[C@H]1CN(C)C	n	n	n	x	x	x	x	x
COCC#Cc1ccc2c(c1)O[C@H](CN(C)C(=O)C1CCC1)[C@H](C)CN([C@H](C)CO)S2(=O)=O	n	n	x	n	x	x	x	x
COc1ccccc1CNC(=O)C[C@H]1CC[C@H]2[C@@H](COC[C@@H](O)CN2C(=O)Nc2ccccc2)O1	n	n	x	n	x	x	x	x
C[C@H]1CN([C@@H](C)CO)C(=O)c2cc(C#Cc3cccc(F)c3)cnc2O[C@H]1CN(C)C(=O)C1CCCCC1	n	n	n	n	x	x	x	x
O=C(CN1CCOCC1)N1CC[C@@H]2[C@@H](CO)Nc3ccc(-c4ccccc4F)cc3[C@@H]21	n	n	x	n	x	x	x	x
Cc1ccc(-c2ccc3c(c2)O[C@H](CN(C)Cc2ccncc2)[C@H](C)CN([C@@H](C)CO)S3(=O)=O)cc1	119	n	x	n	n	n	u	99
CC(C)CC#Cc1ccc2c(c1)O[C@@H](CN(C)CC1CCOCC1)[C@@H](C)CN([C@@H](C)CO)S2(=O)=O	u	n	n	n	110	u	n	105
O=C(C[C@@H]1CC[C@@H]2[C@H](COC[C@@H](O)CN2Cc2cccc(-c3ccncc3)c2)O1)N1CCN(c2ccccc2)CC1	n	n	x	n	x	x	x	x
O=C(Cc1ccncc1)NCC[C@H]1CC[C@@H](NC(=O)C2CCCCC2)[C@H](CO)O1	x	n	n	n	x	x	x	x
COc1ccc(S(=O)(=O)N2CCCCN3[C@H](C2)[C@@H](c2ccc(C#CCC(C)C)cc2)[C@@H]3CO)cc1	n	n	x	n	x	x	x	x
C[C@@H]1CN([C@H](C)CO)C(=O)c2cc(NC(=O)Nc3cccc4ccccc34)ccc2O[C@@H](C)CCCCO[C@@H]1CN(C)Cc1ccc(C(F)(F)F)cc1	u	-87	x	n	102	108	n	n
COc1cccc(S(=O)(=O)N2CC[C@@H]3[C@H]2c2cc(C#Cc4cccnc4)ccc2N[C@@H]3CO)c1	u	n	x	n	107	n	n	43
O=C(C[C@H]1CC[C@@H]2[C@H](COC[C@@H](O)CN2Cc2ccc3c(c2)OCO3)O1)Nc1ccc(-c2ccccc2)cc1	n	n	x	n	x	x	x	x
O=C(Cc1ccccc1)N1CC[C@H]2[C@H](CO)Nc3ccc(-c4ccccc4)cc3[C@H]21	u	n	x	n	105	n	n	n
C[C@H]1CN([C@@H](C)CO)C(=O)c2ccccc2-c2ccccc2CO[C@H]1CN(C)Cc1ccc(O)cc1	n	n	n	n	x	x	x	x
COc1cccc(CN2CC3(CN(CC4CCOCC4)C3)c3c([nH]c4cc(OC)ccc34)[C@@H]2CO)c1	x	n	x	n	x	x	x	x
COc1ccc(S(=O)(=O)N(C)C[C@@H]2OCCCC[C@H](C)Oc3ccc(NC(=O)C4CCCCC4)cc3C(=O)N([C@H](C)CO)C[C@@H]2C)cc1	n	n	x	n	x	x	x	x
C[C@@H]1CN([C@@H](C)CO)S(=O)(=O)c2ccc(-c3ccncc3)cc2O[C@@H]1CN(C)C(=O)Nc1ccc(C(F)(F)F)cc1	u	n	n	n	108	n	n	67
COc1ccc(S(=O)(=O)N(C)C[C@@H]2Oc3ccc(NS(=O)(=O)c4c(C)noc4C)cc3CC(=O)N([C@@H](C)CO)C[C@H]2C)cc1	n	n	n	n	x	x	x	x
CN(Cc1nc(-c2cccc([N+](=O)[O-])c2)no1)S(=O)(=O)c1ccc(Cl)cc1	x	x	n	x	x	x	x	x
SMILES	T cruzi growth-1	Pf Dd2 growth	IDH1 R132H inh	KDM4C inh	T cruzi growth-2	T cruzi growth-3	3T3 cytotox	NIH3T3 tox 2
C[C@@H]1CN([C@H](C)CO)C(=O)Cc2cc(NC(=O)Cn3cnnn3)ccc2O[C@H]1CN(C)C(=O)Nc1ccccc1	n	n	n	n	x	x	x	x
COc1ccc(NC(=O)Nc2ccc3c(c2)C(=O)N([C@@H](C)CO)C[C@H](C)[C@@H](CN(C)S(=O)(=O)c2ccc(F)cc2)OCCCC[C@@H](C)O3)cc1	n	u	x	n	x	x	x	x
CC(C)NC(=O)N(C)C[C@H]1OCCCC[C@@H](C)Oc2ccc(NC(=O)c3ccncc3)cc2C(=O)N([C@H](C)CO)C[C@@H]1C	96	n	n	n	n	n	n	n
C[C@H]1CN([C@@H](C)CO)C(=O)c2cc(NC(=O)CCCN(C)C)ccc2O[C@@H]1CN(C)S(C)(=O)=O	104	n	n	n	n	n	n	n
O=C(NCC[C@H]1CC[C@H](NC(=O)c2ccncc2)[C@H](CO)O1)Nc1ccc(Cl)cc1	n	n	n	n	x	x	x	x
CNC[C@H]1Oc2cc(C#Cc3ccccc3OC)ccc2S(=O)(=O)N([C@H](C)CO)C[C@@H]1C	101	x	n	n	107	n	n	104
CCCNC(=O)[C@@H]1[C@@H](CO)[C@@H]2Cn3c(ccc(-c4ccccc4)c3=O)[C@@H]2N1CC	n	n	x	n	x	x	x	x
